Assay results as given in ChEMBL document CHEMBL4689842, “EUbOPEN Chemogenomics Library wave 1” (2021).
Values joined by “and” are separate entries in the source; they are usually repeats but may differ in a detail not shown here. Identical values can stand only once.

Tested on: Fibroblast
Assay: Multiplex assay against human fibroblast
Assay type: toxicity, cell-based
Outline: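 Cells stained live at seeding with Hoechst33342, BioTracker Green Microtubule Cytoskeleton Dye, MitoTracker Red and Annexin V Alexa Fluor 680 were imaged on a CQ1 microscope at 37°C and 5% CO2 after compound addition. Their classification by CellPathfinder machine-learning gating ran from Hoechst high-intensity objects versus normal cells, to healthy, pyknosed or fragmented nuclei among normal cells, to mitotic or apoptotic among pyknosed cells. Tubulin, mitochondrial-mass and membrane-permeability phenotypes are per cents of healthy-nucleus cells.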

[1] = 12 h, 10 µM, compound concentration 10 uM, replicate 1
[2] = 12 h, 10 µM, compound concentration 10 uM, replicate 2
[3] = 24 h, 10 µM, compound concentration 10 uM, replicate 1
[4] = 24 h, 10 µM, compound concentration 10 uM, replicate 2
[5] = 12 h, 1 µM, compound concentration 1 uM, replicate 1
[6] = 12 h, 1 µM, compound concentration 1 uM, replicate 2
[7] = 24 h, 1 µM, compound concentration 1 uM, replicate 1
[8] = 24 h, 1 µM, compound concentration 1 uM, replicate 2
[9] = 48 h, 10 µM, compound concentration 10 uM, replicate 1
[10] = 48 h, 10 µM, compound concentration 10 uM, replicate 2

Cc1sc2c(c1C)C(c1ccc(Cl)cc1)=N[C@@H](CC(=O)OC(C)(C)C)c1nnc(C)n1-2
Population Apoptotic (%) [1]: 71% and 88% | Population Fragmented Nuclei (%) [1]: 38% and 43% | Population Healthy Nuclei (%) [1]: 48% and 40% | Population Hoechst High Intensity Objects (%) [1]: 13% and 14% | Population Membrane Permeable-Phenotype (%) [1]: 7% and 4% | Population Mitochondria Different-Phenotype (%) [1]: 0% | Population Mitotic Cells (%) [1]: 28% and 12% | Population Normal (%) [1]: 86% and 85% | Population Pyknosed Nuclei (%) [1]: 13% and 16% | Population Tubulin-Different-Phenotype (%) [1]: 4% and 0% | Total Cell Count [1]: 368 and 183 | Population Apoptotic (%) [2]: 66% | Population Fragmented Nuclei (%) [2]: 55% and 63% | Population Healthy Nuclei (%) [2]: 39% and 31% | Population Hoechst High Intensity Objects (%) [2]: 24% and 25% | Population Membrane Permeable-Phenotype (%) [2]: 10% and 0% | Population Mitotic Cells (%) [2]: 33% | Population Normal (%) [2]: 75% | Population Pyknosed Nuclei (%) [2]: 6% and 4% | Total Cell Count [2]: 132 and 92 | Population Apoptotic (%) [3]: 73% | Population Fragmented Nuclei (%) [3]: 36% and 29% | Population Healthy Nuclei (%) [3]: 47% and 59% | Population Hoechst High Intensity Objects (%) [3]: 12% and 16% | Population Membrane Permeable-Phenotype (%) [3]: 7% | Population Mitochondria Different-Phenotype (%) [3]: 6% | Population Mitotic Cells (%) [3]: 26% | Population Normal (%) [3]: 87% and 83% | Population Pyknosed Nuclei (%) [3]: 16% and 11% | Population Tubulin-Different-Phenotype (%) [3]: 2% and 1% | Total Cell Count [3]: 183 and 320 | Population Apoptotic (%) [4]: 71% and 66% | Population Fragmented Nuclei (%) [4]: 56% and 42% | Population Healthy Nuclei (%) [4]: 31% and 49% | Population Hoechst High Intensity Objects (%) [4]: 28% and 21% | Population Mitochondria Different-Phenotype (%) [4]: 11% and 14% | Population Mitotic Cells (%) [4]: 28% and 33% | Population Normal (%) [4]: 71% and 78% | Population Pyknosed Nuclei (%) [4]: 12% and 8% | Population Tubulin-Different-Phenotype (%) [4]: 11% | Total Cell Count [4]: 81 and 91

CN1C(=O)c2sccc2N(C)c2nc(Nc3ccc(S(N)(=O)=O)cc3)ncc21
Population Apoptotic (%) [1]: 73% and 80% | Population Fragmented Nuclei (%) [1]: 30% and 28% | Population Healthy Nuclei (%) [1]: 50% and 56% | Population Hoechst High Intensity Objects (%) [1]: 9% and 15% | Population Membrane Permeable-Phenotype (%) [1]: 7% and 4% | Population Mitochondria Different-Phenotype (%) [1]: 7% | Population Mitotic Cells (%) [1]: 26% and 20% | Population Normal (%) [1]: 90% and 84% | Population Pyknosed Nuclei (%) [1]: 18% and 14% | Population Tubulin-Different-Phenotype (%) [1]: 3% and 7% | Total Cell Count [1]: 224 and 198 | Population Fragmented Nuclei (%) [2]: 52% | Population Healthy Nuclei (%) [2]: 36% and 33% | Population Hoechst High Intensity Objects (%) [2]: 32% and 34% | Population Membrane Permeable-Phenotype (%) [2]: 13% and 8% | Population Mitochondria Different-Phenotype (%) [2]: 13% and 0% | Population Mitotic Cells (%) [2]: 42% and 100% | Population Normal (%) [2]: 67% and 65% | Population Pyknosed Nuclei (%) [2]: 11% and 13% | Population Tubulin-Different-Phenotype (%) [2]: 4% and 0% | Total Cell Count [2]: 91 and 55 | Population Apoptotic (%) [3]: 55% and 72% | Population Fragmented Nuclei (%) [3]: 23% and 27% | Population Healthy Nuclei (%) [3]: 60% and 52% | Population Hoechst High Intensity Objects (%) [3]: 14% and 16% | Population Membrane Permeable-Phenotype (%) [3]: 8% | Population Mitochondria Different-Phenotype (%) [3]: 2% | Population Mitotic Cells (%) [3]: 44% and 27% | Population Normal (%) [3]: 85% and 83% | Population Pyknosed Nuclei (%) [3]: 15% and 20% | Population Tubulin-Different-Phenotype (%) [3]: 5% and 3% | Total Cell Count [3]: 219 and 217 | Population Apoptotic (%) [4]: 45% and 50% | Population Fragmented Nuclei (%) [4]: 59% and 52% | Population Healthy Nuclei (%) [4]: 23% and 36% | Population Hoechst High Intensity Objects (%) [4]: 33% and 37% | Population Membrane Permeable-Phenotype (%) [4]: 0% | Population Mitochondria Different-Phenotype (%) [4]: 6% and 0% | Population Mitotic Cells (%) [4]: 54% and 50% | Population Normal (%) [4]: 66% and 62% | Population Pyknosed Nuclei (%) [4]: 17% and 11% | Population Tubulin-Different-Phenotype (%) [4]: 6% and 15% | Total Cell Count [4]: 96 and 58

COc1cc2nccc(Oc3ccc(NC(=O)Nc4cc(C)on4)c(Cl)c3)c2cc1OC.O
Population Apoptotic (%) [5]: 66% and 58% | Population Fragmented Nuclei (%) [5]: 38% and 29% | Population Healthy Nuclei (%) [5]: 45% and 54% | Population Hoechst High Intensity Objects (%) [5]: 11% and 12% | Population Membrane Permeable-Phenotype (%) [5]: 10% and 8% | Population Mitochondria Different-Phenotype (%) [5]: 10% | Population Mitotic Cells (%) [5]: 33% and 41% | Population Normal (%) [5]: 88% and 87% | Population Pyknosed Nuclei (%) [5]: 16% | Population Tubulin-Different-Phenotype (%) [5]: 13% | Total Cell Count [5]: 229 and 203 | Population Apoptotic (%) [6]: 40% and 50% | Population Fragmented Nuclei (%) [6]: 63% and 48% | Population Healthy Nuclei (%) [6]: 28% and 18% | Population Hoechst High Intensity Objects (%) [6]: 33% and 40% | Population Membrane Permeable-Phenotype (%) [6]: 27% and 28% | Population Mitotic Cells (%) [6]: 60% and 50% | Population Normal (%) [6]: 66% and 59% | Population Tubulin-Different-Phenotype (%) [6]: 38% and 57% | Total Cell Count [6]: 95 and 62 | Population Apoptotic (%) [1]: 47% | Population Fragmented Nuclei (%) [1]: 30% | Population Healthy Nuclei (%) [1]: 31% | Population Hoechst High Intensity Objects (%) [1]: 13% | Population Membrane Permeable-Phenotype (%) [1]: 17% | Population Mitochondria Different-Phenotype (%) [1]: 31% | Population Mitotic Cells (%) [1]: 52% | Population Normal (%) [1]: 86% | Population Pyknosed Nuclei (%) [1]: 37% | Population Tubulin-Different-Phenotype (%) [1]: 77% | Total Cell Count [1]: 163 | Population Apoptotic (%) [2]: 71% | Population Fragmented Nuclei (%) [2]: 11% | Population Healthy Nuclei (%) [2]: 75% | Population Hoechst High Intensity Objects (%) [2]: 3% | Population Membrane Permeable-Phenotype (%) [2]: 36% | Population Mitochondria Different-Phenotype (%) [2]: 97% | Population Mitotic Cells (%) [2]: 28% | Population Normal (%) [2]: 96% | Population Pyknosed Nuclei (%) [2]: 12% | Population Tubulin-Different-Phenotype (%) [2]: 97% | Total Cell Count [2]: 58 | Population Apoptotic (%) [7]: 76% and 68% | Population Fragmented Nuclei (%) [7]: 41% and 26% | Population Healthy Nuclei (%) [7]: 39% and 59% | Population Hoechst High Intensity Objects (%) [7]: 15% and 11% | Population Membrane Permeable-Phenotype (%) [7]: 3% and 0% | Population Mitochondria Different-Phenotype (%) [7]: 42% | Population Mitotic Cells (%) [7]: 23% and 32% | Population Normal (%) [7]: 84% and 88% | Population Pyknosed Nuclei (%) [7]: 19% and 14% | Total Cell Count [7]: 231 and 198 | Population Apoptotic (%) [8]: 25% | Population Fragmented Nuclei (%) [8]: 58% and 53% | Population Healthy Nuclei (%) [8]: 34% and 19% | Population Hoechst High Intensity Objects (%) [8]: 35% and 29% | Population Membrane Permeable-Phenotype (%) [8]: 10% and 22% | Population Mitotic Cells (%) [8]: 75% | Population Normal (%) [8]: 64% and 70% | Total Cell Count [8]: 85 and 67 | Population Apoptotic (%) [3]: 57% | Population Fragmented Nuclei (%) [3]: 29% | Population Healthy Nuclei (%) [3]: 40% | Population Hoechst High Intensity Objects (%) [3]: 19% | Population Membrane Permeable-Phenotype (%) [3]: 11% | Population Mitochondria Different-Phenotype (%) [3]: 53% | Population Mitotic Cells (%) [3]: 42% | Population Normal (%) [3]: 80% | Population Pyknosed Nuclei (%) [3]: 29% | Population Tubulin-Different-Phenotype (%) [3]: 86% | Total Cell Count [3]: 158 | Population Apoptotic (%) [4]: 92% | Population Fragmented Nuclei (%) [4]: 16% | Population Healthy Nuclei (%) [4]: 60% | Population Hoechst High Intensity Objects (%) [4]: 3% | Population Membrane Permeable-Phenotype (%) [4]: 67% | Population Mitochondria Different-Phenotype (%) [4]: 100% | Population Mitotic Cells (%) [4]: 7% | Population Normal (%) [4]: 96% | Population Pyknosed Nuclei (%) [4]: 23% | Population Tubulin-Different-Phenotype (%) [4]: 97% | Total Cell Count [4]: 58 | Population Apoptotic (%) [9]: 76% | Population Fragmented Nuclei (%) [9]: 33% | Population Healthy Nuclei (%) [9]: 47% | Population Hoechst High Intensity Objects (%) [9]: 22% | Population Membrane Permeable-Phenotype (%) [9]: 10% | Population Mitochondria Different-Phenotype (%) [9]: 60% | Population Mitotic Cells (%) [9]: 23% | Population Normal (%) [9]: 77% | Population Pyknosed Nuclei (%) [9]: 18% | Population Tubulin-Different-Phenotype (%) [9]: 83% | Total Cell Count [9]: 148 | Population Apoptotic (%) [10]: 62% | Population Fragmented Nuclei (%) [10]: 36% | Population Healthy Nuclei (%) [10]: 54% | Population Hoechst High Intensity Objects (%) [10]: 10% | Population Membrane Permeable-Phenotype (%) [10]: 0% | Population Mitochondria Different-Phenotype (%) [10]: 75% | Population Mitotic Cells (%) [10]: 37% | Population Normal (%) [10]: 89% | Population Pyknosed Nuclei (%) [10]: 9% | Population Tubulin-Different-Phenotype (%) [10]: 95% | Total Cell Count [10]: 98

Cn1cncc1[C@@](O)(COc1ccc(C#N)cc1-c1ccc(OC(F)(F)F)cc1)c1ccc(C#N)cc1 [A-108]
Population Apoptotic (%) [1]: 53% and 83% | Population Fragmented Nuclei (%) [1]: 39% and 19% | Population Healthy Nuclei (%) [1]: 44% and 66% | Population Hoechst High Intensity Objects (%) [1]: 15% and 12% | Population Membrane Permeable-Phenotype (%) [1]: 23% and 8% | Population Mitochondria Different-Phenotype (%) [1]: 20% and 7% | Population Mitotic Cells (%) [1]: 46% and 16% | Population Normal (%) [1]: 84% and 87% | Population Pyknosed Nuclei (%) [1]: 15% and 14% | Total Cell Count [1]: 192 and 337 | Population Apoptotic (%) [2]: 42% and 57% | Population Fragmented Nuclei (%) [2]: 52% and 61% | Population Healthy Nuclei (%) [2]: 34% and 26% | Population Hoechst High Intensity Objects (%) [2]: 32% | Population Membrane Permeable-Phenotype (%) [2]: 0% and 5% | Population Mitotic Cells (%) [2]: 57% and 42% | Population Normal (%) [2]: 67% | Population Pyknosed Nuclei (%) [2]: 12% and 11% | Population Tubulin-Different-Phenotype (%) [2]: 26% and 52% | Total Cell Count [2]: 82 and 94 | Population Apoptotic (%) [3]: 54% and 58% | Population Fragmented Nuclei (%) [3]: 40% and 16% | Population Healthy Nuclei (%) [3]: 47% and 69% | Population Hoechst High Intensity Objects (%) [3]: 11% and 16% | Population Membrane Permeable-Phenotype (%) [3]: 3% and 7% | Population Mitotic Cells (%) [3]: 45% and 41% | Population Normal (%) [3]: 88% and 83% | Population Pyknosed Nuclei (%) [3]: 14% | Total Cell Count [3]: 216 and 318 | Population Apoptotic (%) [4]: 50% and 62% | Population Fragmented Nuclei (%) [4]: 50% | Population Healthy Nuclei (%) [4]: 43% and 37% | Population Hoechst High Intensity Objects (%) [4]: 29% and 21% | Population Membrane Permeable-Phenotype (%) [4]: 14% and 16% | Population Mitochondria Different-Phenotype (%) [4]: 66% and 28% | Population Mitotic Cells (%) [4]: 50% and 37% | Population Normal (%) [4]: 70% and 78% | Population Pyknosed Nuclei (%) [4]: 6% and 11% | Population Tubulin-Different-Phenotype (%) [4]: 37% and 52% | Total Cell Count [4]: 88 and 85
